Experiments:
Assay type in all cases: functional
[1] = tested on: SF-268; assay: Antiproliferative activity against human SF268 cells assessed as cell growth at 100 uM after 48 hrs by alamar blue assay; settings: SF-268, 48 h, read-out: Activity
Procedure, shortened: (§1)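 NCI three-cell-line primary screen. Cells are seeded and preincubated in microtiter plates. Compound is added at a single 10^-4 M concentration and cultures are incubated 48 h. The end-point is read with alamar blue. Results are given as percent growth relative to untreated control cells.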

[2] = tested on: NCI-H460; assay: Antiproliferative activity against human NCI-H460 cells assessed as cell growth at 100 uM after 48 hrs by alamar blue assay; settings: NCI-H460, 48 h, read-out: Activity; procedure, shortened: as §1
[3] = tested on: MCF7; assay: Antiproliferative activity against human MCF7 cells assessed as cell growth at 100 uM after 48 hrs by alamar blue assay; settings: MCF7, 48 h, read-out: Activity; procedure, shortened: as §1

| Compound | growth at 100 µM [1] | growth at 100 µM [2] | growth at 100 µM [3] |
| --- | --- | --- | --- |
| COc1ccc(/C=N/c2nc3[nH]nc(C)n3c(=O)c2S(=O)(=O)NN2C(=O)C(CN3CCOCC3)SC2c2ccc(Cl)cc2)cc1 (stereo not drawn) | 95% | 68% | 94% |
| COc1ccc(/C=N/c2nc3[nH]nc(C)n3c(=O)c2S(=O)(=O)NN2C(=O)C(CN3CCOCC3)SC2c2ccc(C)cc2)cc1 (stereo not drawn) | 82% | 63% | 67% |
| COc1ccc(/C=N/c2nc3[nH]nc(C)n3c(=O)c2S(=O)(=O)NN2C(=O)C(CN3CCN(C)CC3)SC2c2ccc(C)cc2)cc1 (stereo not drawn) | 102% | 109% | 55% |
| COc1ccc(/C=N/c2nc3[nH]nc(C)n3c(=O)c2S(=O)(=O)Nc2ccc(Cl)cc2)cc1 | 87% | 102% | 87% |
| COc1ccc(/C=N/c2nc3[nH]nc(C)n3c(=O)c2S(=O)(=O)NN2C(=O)C(CN3CCN(C)CC3)SC2c2ccc(Cl)cc2)cc1 (stereo not drawn) | 106% | 86% | 102% |
| COc1ccc(/C=N/c2nc3[nH]nc(C)n3c(=O)c2S(=O)(=O)Nc2ccc(C)cc2)cc1 | 85% | 89% | 83% |
| COc1ccc(/C=N/c2nc3[nH]nc(C)n3c(=O)c2S(=O)(=O)NN2C(=O)CSC2c2ccc(Cl)cc2)cc1 (stereo not drawn) | 84% | 88% | 90% |
| COc1ccc(/C=N/c2nc3[nH]nc(C)n3c(=O)c2S(=O)(=O)NN2C(=O)CSC2c2cccs2)cc1 (stereo not drawn) | 98% | 106% | 89% |
| COc1ccc(/C=N/c2nc3[nH]nc(C)n3c(=O)c2S(=O)(=O)N/N=C/c2ccc(C)cc2)cc1 | 93% | 83% | 87% |
| COc1ccc(/C=N/NS(=O)(=O)c2c(/N=C/c3ccc(OC)cc3)nc3[nH]nc(C)n3c2=O)cc1 | 85% | 55% | 83% |
| COc1ccc(/C=N/c2nc3[nH]nc(C)n3c(=O)c2S(=O)(=O)NN2C(=O)CSC2c2ccc(OC)cc2)cc1 (stereo not drawn) | 94% | 118% | 91% |
| COc1ccc(/C=N/c2nc3[nH]nc(C)n3c(=O)c2S(=O)(=O)N/N=C/c2cccs2)cc1 | 62% | 13% | 66% |
| COc1ccc(/C=N/c2nc3[nH]nc(C)n3c(=O)c2S(=O)(=O)Nc2ccc(OC)cc2)cc1 | 91% | 82% | 86% |
| COc1ccc(/C=N/c2nc3[nH]nc(C)n3c(=O)c2S(=O)(=O)N/N=C/c2ccc(Cl)cc2)cc1 | 101% | 73% | 93% |
| COc1ccc(/C=N/c2nc3[nH]nc(C)n3c(=O)c2S(=O)(=O)NN)cc1 | 55% | 45% | 43% |
| COc1ccc(/C=N/c2nc3[nH]nc(C)n3c(=O)c2S(=O)(=O)NN2C(=O)CSC2c2ccc(C)cc2)cc1 (stereo not drawn) | 63% | 67% | 72% |
